Laboratory results published in ChEMBL document CHEMBL1126031, “1,2,3-trisubstituted cyclopropanes as conformationally restricted peptide isosteres: application to the design and synthesis of novel renin inhibitors” (J Med Chem, 1992).

Key:
Renin [1] = target: T1, Renin (Homo sapiens, UniProt P00797); experiment: In vitro inhibition of purified human renin at a pH of 6.0.
T1 sequence (P00797 whole entry): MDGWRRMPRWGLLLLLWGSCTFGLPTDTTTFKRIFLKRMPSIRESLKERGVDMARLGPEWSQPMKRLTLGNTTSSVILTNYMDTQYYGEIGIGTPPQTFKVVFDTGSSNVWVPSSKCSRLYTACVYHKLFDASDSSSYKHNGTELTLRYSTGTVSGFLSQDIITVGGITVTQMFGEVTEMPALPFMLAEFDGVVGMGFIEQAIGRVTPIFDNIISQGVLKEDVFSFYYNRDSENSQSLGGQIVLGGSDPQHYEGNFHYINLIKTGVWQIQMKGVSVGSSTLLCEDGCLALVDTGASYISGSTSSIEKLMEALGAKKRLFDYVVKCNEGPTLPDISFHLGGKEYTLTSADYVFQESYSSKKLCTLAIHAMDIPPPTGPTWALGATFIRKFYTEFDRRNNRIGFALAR
Outline: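 Purified human renin, assayed at pH 6.0 by a procedure from earlier work.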

Renin [2] = target: T1, Renin; experiment: In vitro potency against human plasma renin at pH 7.4; assay type: cell-free
Outline: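 Renin in human plasma, assayed at pH 7.4 by a procedure from earlier work.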

Renin (Homo sapiens) = target: T2, Renin (Homo sapiens) (UniProt P00797); experiment: In vitro potency to inhibit human plasma renin at a pH of 7.4 and at 1*10e-6 M concentration; assay type: cell-free
T2 sequence (whole entry): T1 sequence (P00797 whole entry)

[3] = Half life of the compound

| SMILES | IC50 (Renin [1]) | IC50 (Renin [2]) | inhibition (Renin (Homo sapiens)) | half-life [3] |
| --- | --- | --- | --- | --- |
| CC(C)C[C@H](O)[C@H](O)[C@H](CC1CCCCC1)NC(=O)[C@H](Cc1cscn1)NC(=O)[C@@H]1[C@H](Cc2ccccc2)[C@H]1C(=O)N1CCOCC1 | 0.12 µM |  |  |  |
| CC(C)C[C@H](O)[C@H](O)[C@H](CC1CCCCC1)NC(=O)[C@H](Cc1cscn1)NC(=O)[C@@H]1[C@@H](Cc2ccccc2)[C@H]1C(=O)N1CCOCC1 | 0.025 µM | > 1 µM | 30% |  |
| CC(C)C[C@H](O)[C@H](O)[C@H](CC1CCCCC1)NC(=O)[C@H](Cc1cscn1)NC(=O)[C@@H]1[C@@H](C(=O)N2CCOCC2)[C@H]1c1ccccc1 | 0.12 µM |  |  |  |
| CC(C)C[C@H](O)[C@H](O)[C@H](CC1CCCCC1)NC(=O)[C@H](Cc1cscn1)NC(=O)[C@H]1[C@H](C(=O)N2CCOCC2)[C@H]1c1ccccc1 | 0.2 µM |  |  |  |
| CC(C)C[C@@H]1[C@H](C(=O)N[C@@H](Cc2cscn2)C(=O)N[C@@H](CC2CCCCC2)[C@@H](O)[C@@H](O)CC(C)C)[C@H]1C(=O)N1CCOCC1 | 0.033 µM |  |  |  |
| CC[C@H]1[C@H](C(=O)N[C@@H](Cc2cscn2)C(=O)N[C@@H](CC2CCCCC2)[C@@H](O)[C@@H](O)CC(C)C)[C@H]1C(=O)N1CCOCC1 | 0.2 µM |  |  |  |
| CC(C)C[C@H](O)[C@H](O)[C@H](CC1CCCCC1)NC(=O)[C@H](Cc1cscn1)NC(=O)[C@H]1[C@@H](Cc2ccccc2)[C@@H]1C(=O)N1CCOCC1 | 0.027 µM |  |  |  |
| CC(C)C[C@H](O)[C@H](O)[C@H](CC1CCCCC1)NC(=O)[C@H](Cc1cscn1)NC(=O)[C@H](CC(=O)N1CCOCC1)Cc1ccccc1 | 0.15 µM |  |  |  |
| CC(C)C[C@H]1[C@H](C(=O)N[C@@H](Cc2cscn2)C(=O)N[C@@H](CC2CCCCC2)[C@@H](O)[C@@H](O)CC(C)C)[C@H]1C(=O)N1CCOCC1 | 0.044 µM |  |  |  |
| CC[C@@H]1[C@H](C(=O)N[C@@H](Cc2cscn2)C(=O)N[C@@H](CC2CCCCC2)[C@@H](O)[C@@H](O)CC(C)C)[C@H]1C(=O)N1CCOCC1 | 0.092 µM |  |  |  |
| CC(C)C[C@H](O)[C@H](O)[C@H](CC1CCCCC1)NC(=O)[C@H](Cc1cscn1)NC(=O)[C@@H]1[C@@H](C(=O)N2CCOCC2)[C@@H]1c1ccccc1 | 0.12 µM |  |  |  |

Now those with a lower IC50 (Renin [1]), led by results:

| IC50 (Renin [1]) | IC50 (Renin [2]) | inhibition (Renin (Homo sapiens)) | half-life [3] | SMILES |
| --- | --- | --- | --- | --- |
| 0.019 µM | > 1 µM | 46% |  | CC(C)C[C@H]1[C@@H](C(=O)N[C@@H](Cc2cscn2)C(=O)N[C@@H](CC2CCCCC2)[C@@H](O)[C@@H](O)CC(C)C)[C@@H]1C(=O)N1CCOCC1 |
| 0.016 µM | 0.61 µM |  |  | CC[C@H]1[C@@H](C(=O)N[C@@H](Cc2cscn2)C(=O)N[C@@H](CC2CCCCC2)[C@@H](O)[C@@H](O)CC(C)C)[C@@H]1C(=O)N1CCOCC1 |
| 0.01 µM | 0.23 µM |  |  | CC[C@@H]1[C@@H](C(=O)N[C@@H](Cc2cscn2)C(=O)N[C@@H](CC2CCCCC2)[C@@H](O)[C@@H](O)CC(C)C)[C@@H]1C(=O)N1CCOCC1 |
| 0.01 µM | 0.37 µM |  |  | CC(C)C[C@H](O)[C@H](O)[C@H](CC1CCCCC1)NC(=O)[C@H](Cc1cscn1)NC(=O)[C@H]1[C@H](Cc2ccccc2)[C@@H]1C(=O)N1CCOCC1 |
| 0.0024 µM | 0.3 µM |  |  | CCOC(=O)N[C@@H](Cc1ccc(I)cc1)C(=O)N[C@@H](CC(C)C)C(=O)N[C@@H](CC1CCCCC1)[C@@H](O)[C@@H](O)CC(C)C |
| 0.0021 µM | 0.041 µM |  |  | CC(C)C[C@@H]1[C@@H](C(=O)N[C@@H](Cc2cscn2)C(=O)N[C@@H](CC2CCCCC2)[C@@H](O)[C@@H](O)CC(C)C)[C@@H]1C(=O)N1CCOCC1 |
| 0.0011 µM | 0.81 µM |  |  | CC(C)C[C@H](O)[C@H](O)[C@H](CC1CCCCC1)NC(=O)[C@H](Cc1cscn1)NC(=O)C1[C@@H](c2ccccc2)[C@H]1c1ccccc1 (stereo not given in full) |
| 0.0007 µM | 0.02 µM |  | > 5 h | CC(C)C[C@H](O)[C@H](O)[C@H](CC1CCCCC1)NC(=O)[C@H](Cc1cscn1)NC(=O)[C@H]1[C@H](C(=O)N2CCOCC2)[C@@H]1c1ccccc1 |
| 0.00047 µM | 0.054 µM |  |  | CC(C)C[C@H](O)[C@H](O)[C@H](CC1CCCCC1)NC(=O)[C@H](Cc1cscn1)NC(=O)C(Cc1ccccc1)Cc1ccccc1 |
| 0.00036 µM | 0.0083 µM |  |  | CC(C)C[C@H](O)[C@H](O)[C@H](CC1CCCCC1)NC(=O)[C@H](Cc1cscn1)NC(=O)[C@@H](CC(=O)N1CCOCC1)Cc1ccccc1 |
